The source of these data is ChEMBL document CHEMBL4130513, “Jozilebomines A and B, Naphthylisoquinoline Dimers from the Congolese Liana Ancistrocladus ileboensis, with Antiausterity Activities against the PANC-1 Human Pancreatic Cancer Cell Line” (J Nat Prod, 2017).

The source made the active and inactive calls. No cut-off for these calls is given here.

One series has as its system Plasmodium falciparum. Briefly: Antiplasmodial activity against Plasmodium falciparum NF54 assessed as reduction in [3H]hypoxanthine incorporation pretreated for 48 hrs followed by [3H]hypoxanthine addition measured after 24 hrs by liquid scintillation counting method. In kind it is functional, organism-based.
The next series has as its system Leishmania donovani. Briefly: Antileishmanial activity against Leishmania donovani amastigote forms after 72 hrs by alamar blue staining based fluorescence assay. In kind it is functional, organism-based.
For series [1], the system named is PANC-1. Briefly: Antiausteritic activity against human PANC1 cells in nutrient-deprived medium measured after 24 hrs by WST8 assay. The format is functional. The procedure, abridged:
(§1)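 PANC-1 cells seeded at 1.5 × 10^4/well, attached 24 h in DMEM at 37 °C, 5% CO2. After two PBS washes, exposed to serially diluted samples in nutrient-rich DMEM or nutrient-deprived medium (pH 7.4) for 24 h. Then WST-8 (10% in DMEM) for 3 h, A450 read. Viability is relative to control and blank wells. PC50 is the concentration killing 50% of cells preferentially in NDM.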
(In general: Tetrazolium assays rely on reduction of a dye to a coloured formazan, in cell work by metabolically active cells.)

Series [2] relates to PANC-1. Briefly: Cytotoxicity against human PANC1 cells in DMEM measured after 24 hrs by WST8 assay. In kind it is cell-based. Particulars: panc-1, 24 h. The procedure, abridged: as §1
The next series relates to L6. The series can be described thus: Cytotoxicity against rat L6 cells after 72 hrs by alamar blue staining based fluorescence assay. The format is cell-based. A general note: Alamar Blue is a resazurin reagent that responds to reducing activity.
The next series relates to HeLa. Briefly: Cytotoxicity against human HeLa cells assessed as reduction in cell viability after 72 hrs by CCK8 assay. In kind it is functional, cell-based. The procedure, abridged:
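HeLa cells (DMEM, 10% FBS) plated at 2 × 10^3/well and attached 24 h at 37 °C, 5% CO2. After a PBS wash, serially diluted samples in DMEM were added for 72 h, with paclitaxel as positive control. Cells were washed, given 10% WST-8 (CCK-8) in DMEM for 3 h, and A450 was read. Viability was taken from three-well means, corrected against blank and control.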

For another series, the system named is Trypanosoma cruzi. The series can be described thus: Antitrypanosomal activity against Trypanosoma cruzi trypomastigote forms infected in rat L6 cells after 96 hrs by CPRG/Nonidet substrate based photometric method. The format is functional, organism-based.
Series [3] is described as follows: Selectivity index, ratio of IC50 for rat L6 cells to IC50 for Plasmodium falciparum NF54. The format is toxicity.
In series [4] the test system is Trypanosoma brucei rhodesiense. Briefly: Antitrypanosomal activity against Trypanosoma brucei rhodesiense bloodstream forms after 72 hrs by alamar blue staining based fluorescence assay. In kind it is functional, organism-based.
Series [5] concerns PANC-1. Briefly: Induction of morphological changes in human PANC1 cells assessed as disintegration of cell organelles at 5 uM after 24 hrs by ethidium bromide/acridine orange staining based microscopic analysis. The format is functional. The procedure, abridged:
(§2)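 PANC-1 cells seeded at 1 × 10^6 per well and attached 24 h. After two PBS washes, treated in NDM with vehicle or 5 μM compound for 24 h. EB/AO dye mix (100 μg mL−1 each in PBS) added for 5 min. Imaged by phase contrast and red/green fluorescence at 20× objective.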

In series [6] the test system is PANC-1. Briefly: Induction of morphological changes in human PANC1 cells assessed as cell membrane rupture at 5 uM after 24 hrs by ethidium bromide/acridine orange staining based microscopic analysis. In kind it is functional. The method, boiled down:
as §2

For series [7], the system named is PANC-1. Briefly: Inhibition of colony formation in human PANC1 cells pretreated for 24 hrs followed by compound washout measured after 10 days by crystal violet staining based assay. The format is functional, cell-based. The method, boiled down:
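PANC-1 cells plated at 500/well in DMEM and attached 24 h at 37 °C, 5% CO2. Exposed 24 h to compound (1.25 and 2.5 μM) in DMEM or to DMEM alone. Washed with PBS, then grown 10 d in fresh DMEM. Fixed with 4% formaldehyde and stained with crystal violet for 10 min. Colony area quantified; three independent experiments.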

As a reminder, the IC50 is the concentration at which inhibition is half-maximal. In the case of `COc1cc(C)c(-c2ccc3c(c2O)[C@@H](C)N[C@H](C)C3)c2ccc(-c3c(C)c(-c4ccc5c(c4O)[C@@H](C)N[C@H](C)C5)c4cccc(OC)c4c3O)c(O)c12` (atropisomer, axis not shown) [listing 1 of 2 here], the concentration for half-maximal inhibition (IC50) with Plasmodium falciparum turned out to be 0.043 µM; in the series with Leishmania donovani (Leishmania donovani, 72 h), 89.7 µM; with L6 (Rattus norvegicus, L6, 72 h) it was 6.85 µM; with HeLa (Homo sapiens, HeLa, 72 h) it was 1.08 µM; in the series on Trypanosoma cruzi (l6), 23.8 µM; in [4] (Trypanosoma brucei, 72 h), 0.732 µM. Also, the PC50 in the series with PANC-1 [1] came to 2.24 µM. Besides, in the series with PANC-1 [2], the Activity entry was “Non-Toxic”. For the same compound, in [3], the “Ratio IC50” value turned out to be 160.

`COc1cc(C)c(-c2ccc3c(c2O)[C@@H](C)N[C@H](C)C3)c2ccc(-c3c(C)c(-c4ccc5c(c4O)[C@@H](C)N[C@H](C)C5)c4cccc(OC)c4c3O)c(O)c12` (atropisomer, axis not shown) [listing 2 of 2 here]: the result in the series on PANC-1 [5] and with PANC-1 [6] was Active. Moreover, the Activity entry with PANC-1 [1] and in the series on HeLa was “Dose-dependent effect” throughout. Moreover, in the series on PANC-1 [7], the inhibition entry was “Dose-dependent effect”.

For the compound `COc1cc(C)c(-c2ccc3c(c2O)[C@@H](C)N[C@H](C)C3)c2ccc(-c3c(C)c(-c4ccc5c(c4O)[C@@H](C)N[C@H](C)C5)c4cccc(OC)c4c3O)c(O)c12` (single isomer, unassigned; atropisomer 2) [listing 1 of 2 here], the IC50 in the series with Plasmodium falciparum was 0.102 µM; with Leishmania donovani, 55.8 µM; with L6 (l6), 5.33 µM; in the series on HeLa (hela), 0.68 µM; in the series with Trypanosoma cruzi (Trypanosoma cruzi, L6, 96 h), 21.9 µM; in series [4], 1.03 µM. The PC50 in the series with PANC-1 [1] came out at 0.87 µM. For the same compound, the “Ratio IC50” value in series [3] is 52.3.

With `COc1cc(C)c(-c2ccc3c(c2O)[C@@H](C)N[C@H](C)C3)c2ccc(-c3c(C)c(-c4ccc5c(c4O)[C@@H](C)N[C@H](C)C5)c4cccc(OC)c4c3O)c(O)c12` (single isomer, unassigned; atropisomer 2) [listing 2 of 2 here], the result in the series on PANC-1 [5] and in the series on PANC-1 [6] was Active. The Activity entry with PANC-1 [1] and with HeLa was “Dose-dependent effect” throughout. Also, in the series on PANC-1 [7], the inhibition result is “Dose-dependent effect”.

In the series on PANC-1 [1], `COc1cc(C[C@H]2C(=O)OC[C@@H]2Cc2ccc(OC)c(OC)c2)ccc1O` [ARCTIGENIN] displayed a PC50 of 0.83 µM.
